Calls of active or inactive are those of the source. The calls are words filed in the database; no cut-off is given here.
Legend:
[1] = tested on: HT-1080; assay: Photocytotoxicity against human HT1080 cells treated 30 mins before 3.75 J/cm'2 UVA irradiation measured after 72 hrs by MTT assay; assay type: functional, cell-based; conditions: HT-1080, light or radiation study
[2] = Photocytotoxicity against human NCTC 2544 cells treated 30 mins before 3.75 J/cm'2 UVA irradiation measured after 72 hrs by MTT assay; assay type: functional, cell-based; conditions: NCTC-2544, light or radiation study
[3] = Photocytotoxicity against human NCTC 2544 cells treated 30 mins before 2.5 J/cm'2 UVA irradiation measured after 72 hrs by MTT assay; assay type: functional, cell-based; conditions: NCTC-2544, light or radiation study
[4] = tested on: HL-60; assay: Photocytotoxicity against human HL-60 cells treated 30 mins before 3.75 J/cm'2 UVA irradiation measured after 72 hrs by MTT assay; assay type: functional, cell-based; conditions: HL-60, light or radiation study
[5] = tested on: LoVo; assay: Photocytotoxicity against human LoVo cells treated 30 mins before 3.75 J/cm'2 UVA irradiation measured after 72 hrs by MTT assay; assay type: functional, cell-based; conditions: light or radiation study
[6] = tested on: LoVo; assay: Photocytotoxicity against human LoVo cells treated 30 mins before 2.5 J/cm'2 UVA irradiation measured after 72 hrs by MTT assay; assay type: functional, cell-based; conditions: light or radiation study
[7] = tested on: Jurkat; assay: Photocytotoxicity against human JURKAT cells treated 30 mins before 3.75 J/cm'2 UVA irradiation measured after 72 hrs by MTT assay; assay type: functional, cell-based; conditions: light or radiation study
[8] = tested on: HT-1080; assay: Photocytotoxicity against human HT1080 cells treated 30 mins before 2.5 J/cm'2 UVA irradiation measured after 72 hrs by MTT assay; assay type: functional, cell-based; conditions: HT-1080, light or radiation study
[9] = tested on: Jurkat; assay: Photocytotoxicity against human JURKAT cells treated 30 mins before 2.5 J/cm'2 UVA irradiation measured after 72 hrs by MTT assay; assay type: functional, cell-based; conditions: light or radiation study
[10] = tested on: HL-60; assay: Photocytotoxicity against human HL-60 cells treated 30 mins before 2.5 J/cm'2 UVA irradiation measured after 72 hrs by MTT assay; assay type: functional, cell-based; conditions: HL-60, light or radiation study
[11] = tested on: LoVo; assay: Photocytotoxicity against human LoVo cells at 1.25 uM treated 30 mins before 2.5 J/cm'2 UVA irradiation measured after 72 hrs by MTT assay in presence of sodium azide; assay type: functional, cell-based
In short: (§1)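 LoVo cells were seeded at 5×10³ per well in Ham's F12/10% FCS. Drug 1.25 μM was given with an additive: BHA 10⁻⁵ M, DMTU 1 mM, GSH 1 mM or NaN₃ 10 mM. After 30 min in HBSS at 37 °C, cells received UVA 2.5 J cm⁻², and MTT viability was read 72 h later.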

[12] = tested on: Erythrocyte; assay: Induction of protein photodamage of human erythrocyte ghost plasmatic membrane assessed as disappearance of the spectrin subunit bands at 10 uM treated 30 mins before 2.5 J/cm'2 UVA irradiation by electrophoresis; assay type: cell-based
In short: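 Erythrocyte ghost membranes (1.0 mg/ml protein) were irradiated with drug at increasing UVA doses.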

[13] = tested on: Jurkat; assay: Induction of apoptosis in human JURKAT cells assessed as annexin V positive cells treated 30 mins before 2.5 J/cm'2 UVA irradiation measured after 24 hrs by flow cytometry; assay type: functional, cell-based
In short: (§2)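 Jurkat cells were exposed to drug in HBSS pH 7.2 (from DMSO stock) for 30 min at 37 °C, then given UVA 2.5 J cm⁻² (365 nm) at several concentrations. After 24 h, cells were stained with Annexin V-FITC plus propidium iodide and analysed by flow cytometry (ex 488 nm; em 525 nm FITC, 560–680 nm PI).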

[14] = tested on: Jurkat; assay: Induction of apoptosis in human JURKAT cells homogenate assessed as lipid peroxidation treated 30 mins before 2.5 J/cm'2 UVA irradiation measured after 24 hrs by thiobarbituric acid assay; assay type: functional, cell-based
In short: (§3)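 Cells were grown 2 days to confluence, then irradiated in HBSS with drug 10 μM at varied UVA doses. At 24 h, the TBA test was run on supernatant and on cell homogenates. Malonaldehyde was quantified against a 1,1,3,3-tetraethoxypropane standard and expressed as nmol TBARS per total protein.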

[15] = tested on: LoVo; assay: Photocytotoxicity against human LoVo cells at 1.25 uM treated 30 mins before 2.5 J/cm'2 UVA irradiation measured after 72 hrs by MTT assay in presence of 2,6-di-t-butylhydroxyanisole; assay type: functional, cell-based; in short: as §1
[16] = tested on: Jurkat; assay: Induction of apoptosis in human JURKAT cells assessed as lysosomal damage treated 30 mins before 2.5 J/cm'2 UVA irradiation measured after 24 hrs by flow cytometry; assay type: functional, cell-based
In short: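 Jurkat cells were irradiated (2.5 J cm⁻²) with drug at several concentrations. At 24 h cells were stained with acridine orange 5 μg/mL for 15 min at 37 °C, washed, and analysed by flow cytometry (ex 488, em 546 nm).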

[17] = tested on: Jurkat; assay: Induction of apoptosis in human JURKAT cells assessed as increase in cardiolipin oxidation treated 30 mins before 2.5 J/cm'2 UVA irradiation measured after 24 hrs by N-nonyl acridine orange staining; assay type: functional, cell-based
In short: (§4)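 Jurkat cells were irradiated (UVA 2.5 J cm⁻²) with drug at several concentrations. At 24 h they were resuspended in HBSS with hydroethidine 0.1 μM, DCFDA 2.5 μM or NAO 5.0 μM for 30 min at 37 °C. Flow cytometry used ex 488 nm, em 585 nm (HE) or 530 nm (DCFDA, NAO). Values are means ± SEM, n=3.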

[18] = tested on: Nucleic Acid; assay: Induction of DNA photodamage of salmon testes DNA assessed as DNA intercalation by circular dichroism; assay type: nucleic-acid assay; conditions: Salmonidae
In short: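 Circular dichroism of salmon testes DNA (2 μM) with ligand at ligand/DNA ratios 0.02 and 0.04 in phosphate buffer. Spectra are the average of 4 scans.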

[19] = tested on: Jurkat; assay: Induction of apoptosis in human JURKAT cells assessed as decrease in intracellular GSH levels treated 30 mins before 2.5 J/cm'2 UVA irradiation measured after 24 hrs by flow cytometry; assay type: functional, cell-based
In short: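 Jurkat cells were irradiated (2.5 J cm⁻²) with drug at several concentrations. At 24 h cells were harvested and incubated with monobromobimane 50 μM for 10 min at 37 °C. GS-mBBr was measured by flow cytometry (ex 354, em 450). Values are mean ± SEM, n=3.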

[20] = tested on: Jurkat; assay: Induction of apoptosis in human JURKAT cells assessed as reduction in mitochondrial membrane potential at 5 uM treated 30 mins before 2.5 J/cm'2 UVA irradiation measured after 24 hrs by flow cytometry; assay type: functional, cell-based
In short: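 Jurkat cells were treated with drug at 5 μM and UVA 2.5 J cm⁻², then sampled at different times after irradiation. Cells were resuspended in HBSS with JC-1 2.5 μM for 10 min at 37 °C, then analysed by flow cytometry. Values are mean ± SEM of three experiments.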

[21] = tested on: Escherichia coli; assay: Induction of DNA photodamage of Escherichia coli pBR322 exposed to 3.5 J/cm'2 UVA irradiation in presence of endonuclease 3
In short: (§5)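 pBR322 supercoiled plasmid (100 ng) in 10 mM phosphate buffer pH 7.2 irradiated with UVA (365 nm, 4.0 mW cm⁻²; 3.5 J cm⁻²) at [DNA]/[drug] ratios 1, 2 and 4. Aliquots were then incubated at 37 °C with Fpg or Endo III. Scavenger runs used drug ratio 1 with mannitol 10 mM, GSH 1 mM or NaN₃ 10 mM. Samples were run on 1% agarose in TAE, 70 V, 4 h. Read-out was % form II by densitometry, mean ± SEM of three independent experiments.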

[22] = tested on: Escherichia coli; assay: Induction of DNA photodamage of Escherichia coli pBR322 exposed to 3.5 J/cm'2 UVA irradiation; in short: as §5
[23] = tested on: LoVo; assay: Photocytotoxicity against human LoVo cells at 1.25 uM treated 30 mins before 2.5 J/cm'2 UVA irradiation measured after 72 hrs by MTT assay in presence of reduced glutathione; assay type: functional, cell-based; in short: as §1
[24] = tested on: Escherichia coli; assay: Induction of DNA photodamage of Escherichia coli pBR322 exposed to 3.5 J/cm'2 UVA irradiation in presence of sodium azide; in short: as §5
[25] = tested on: Nucleic Acid; assay: Induction of DNA photodamage of salmon testes DNA assessed as DNA intercalation by linear dichroism; assay type: nucleic-acid assay; conditions: Salmonidae
In short: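 Linear dichroism in a flow cell with salmon testes DNA at 2.27 mM in phosphate buffer, ligand/DNA r = 0, 0.02 and 0.04. Absorbance spectra were recorded alongside.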

[26] = tested on: Escherichia coli; assay: Induction of DNA photodamage of Escherichia coli pBR322 exposed to 3.5 J/cm'2 UVA irradiation in presence of formamidopyrimidine DNA glycosylase; in short: as §5
[27] = tested on: Jurkat; assay: Induction of apoptosis in human JURKAT cells supernatant assessed as lipid peroxidation treated 30 mins before 2.5 J/cm'2 UVA irradiation measured after 24 hrs by thiobarbituric acid assay; assay type: functional, cell-based; in short: as §3
[28] = tested on: Escherichia coli; assay: Induction of DNA photodamage of Escherichia coli pBR322 exposed to 3.5 J/cm'2 UVA irradiation in presence of mannitol; in short: as §5
[29] = tested on: Jurkat; assay: Induction of apoptosis in human JURKAT cells assessed as increase in reactive oxygen species release treated 30 mins before 2.5 J/cm'2 UVA irradiation measured after 24 hrs by hydroethidine staining; assay type: functional, cell-based; in short: as §4
[30] = tested on: Jurkat; assay: Induction of apoptosis in human JURKAT cells assessed as increase in reactive oxygen species release treated 30 mins before 2.5 J/cm'2 UVA irradiation measured after 24 hrs by DCFDA staining; assay type: functional, cell-based; in short: as §4
[31] = tested on: Jurkat; assay: Induction of necrosis in human JURKAT cell sat 5.0 uM treated 30 mins before 2.5 J/cm'2 UVA irradiation measured after 24 hrs; assay type: functional; in short: as §2
[32] = tested on: Jurkat; assay: Induction of apoptosis in human JURKAT cells assessed as caspase 3 activation treated 30 mins before 2.5 J/cm'2 UVA irradiation measured after 24 hrs by colorimetric assay
[33] = tested on: LoVo; assay: Photocytotoxicity against human LoVo cells at 1.25 uM treated 30 mins before 2.5 J/cm'2 UVA irradiation measured after 72 hrs by MTT assay in presence of N-N'-dimethylthiourea; assay type: functional, cell-based; in short: as §1
[34] = tested on: Escherichia coli; assay: Induction of DNA photodamage of Escherichia coli pBR322 exposed to 3.5 J/cm'2 UVA irradiation in presence of reduced glutathione; in short: as §5

## Cc1cc2c(n1S(=O)(=O)c1ccccc1)CCc1ccc(=O)sc1-2
[1]
  IC50: > 20 µM
[2]
  IC50: > 20 µM
[3]
  IC50: > 20 µM
[4]
  IC50: > 10 µM
[5]
  IC50: > 20 µM
[6]
  IC50: > 20 µM
[7]
  IC50: 5 µM
[8]
  IC50: > 20 µM
[9]
  IC50: 7.3 µM
[10]
  IC50: > 10 µM

## Cc1cc2c(n1Cc1ccccc1)CCc1ccc(=O)sc1-2
[1]
  IC50: 9.8 µM
[2]
  IC50: > 20 µM
[3]
  IC50: > 20 µM
[6]
  IC50: > 20 µM
[7]
  IC50: 2.2 µM
[8]
  IC50: 11.2 µM
[9]
  IC50: 4 µM
[10]
  IC50: 4 µM

## O=c1ccc2ccc3occc3c2o1 [ANGELICIN]
[2]
  IC50: 1.5 µM
[3]
  IC50: 4.2 µM
[9]
  IC50: 0.9 µM

## Cc1cc2c3sc(=O)ccc3ccc2n1-c1ccccc1
[1]
  IC50: 2 µM
[2]
  IC50: 14.8 µM
[3]
  IC50: 17 µM
[4]
  IC50: 1.3 µM
[5]
  IC50: 4.2 µM
[6]
  IC50: 5.1 µM
[7]
  IC50: 3.5 µM
[8]
  IC50: 5.4 µM
[9]
  IC50: 2.5 µM
[10]
  IC50: 2.6 µM

## COc1c2occc2cc2ccc(=O)oc12 [METHOXSALEN]
[1]
  IC50: 1.9 µM
[2]
  IC50: 0.9 µM
[3]
  IC50: 5.5 µM
[9]
  IC50: 1.2 µM

## Cc1cc2c(n1C)CCc1ccc(=O)sc1-2
[1]
  IC50: > 20 µM
[2]
  IC50: > 20 µM
[3]
  IC50: > 20 µM
[4]
  IC50: > 10 µM
[5]
  IC50: > 20 µM
[6]
  IC50: > 20 µM
[7]
  IC50: > 10 µM
[8]
  IC50: > 20 µM
[9]
  IC50: > 10 µM
[10]
  IC50: > 10 µM

## Cc1cc2c(n1-c1ccccc1)CCc1ccc(=O)sc1-2
[1]
  IC50: 10.5 µM
[2]
  IC50: > 20 µM
[3]
  IC50: > 20 µM
[4]
  IC50: 2.7 µM
[5]
  IC50: 12.3 µM
[6]
  IC50: > 20 µM
[7]
  IC50: 3.5 µM
[8]
  IC50: 11 µM
[9]
  IC50: 4.2 µM
[10]
  IC50: 6.2 µM

## Cc1cc2c3sc(=O)ccc3ccc2n1C
[11]
  Activity: Active
[1]
  IC50: 0.6 µM
[2]
  IC50: 1.6 µM
[3]
  IC50: 2.1 µM
[12]
  Activity: Active
[13]
  Activity: Dose-dependent effect
[14]
  Activity: Active
[15]
  Activity: inactive
[16]
  Activity: Active
[17]
  Activity: Active
[7]
  IC50: 0.2 µM
[18]
  Activity: inactive
[19]
  Activity: Dose-dependent effect
[20]
  Activity: Active
[21]
  Activity: Active
[22]
  Activity: inactive
[8]
  IC50: 0.9 µM
[23]
  Activity: inactive
[24]
  Activity: inactive
[25]
  Activity: inactive
[9]
  IC50: 0.5 µM
[26]
  Activity: Active
[27]
  Activity: Active
[28]
  Activity: inactive
[29]
  Activity: Active
[30]
  Activity: Active
[31]
  Activity: 2%
[32]
  Activity: Active
[33]
  Activity: inactive
[34]
  Activity: inactive

From ChEMBL document CHEMBL1142550, “Thiopyrano[2,3-e]indol-2-ones: angelicin heteroanalogues with potent photoantiproliferative activity” (Bioorg Med Chem, 2008)
